{"source": "ChEMBL document CHEMBL1131017", "about": "“Synthesis and evaluation of peptidyl Michael acceptors that inactivate human rhinovirus 3C protease and inhibit virus replication” (J Med Chem, 1998)", "key": {"[1]": {"target": "T1, Human rhinovirus A protease (Human rhinovirus sp.) (UniProt Q4U254)", "T1 sequence (whole entry)": "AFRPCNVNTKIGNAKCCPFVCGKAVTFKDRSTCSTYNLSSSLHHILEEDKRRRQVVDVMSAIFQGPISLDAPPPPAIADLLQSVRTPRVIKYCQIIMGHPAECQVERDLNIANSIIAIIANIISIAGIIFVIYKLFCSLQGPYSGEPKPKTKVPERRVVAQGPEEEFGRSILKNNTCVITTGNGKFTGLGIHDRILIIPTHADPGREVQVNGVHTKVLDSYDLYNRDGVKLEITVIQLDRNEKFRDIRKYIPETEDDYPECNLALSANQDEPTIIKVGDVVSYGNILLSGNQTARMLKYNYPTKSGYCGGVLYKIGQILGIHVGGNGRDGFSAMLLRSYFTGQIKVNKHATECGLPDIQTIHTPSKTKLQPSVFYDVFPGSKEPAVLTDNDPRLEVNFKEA", "assay": "Percent inhibition of HRV-14 3C protease was measured at a concentration of 1 ug/mL"}, "[2]": {"target": "T1, Human rhinovirus A protease (Human rhinovirus sp.)", "assay": "Percent inhibition of HRV-14 3C protease was measured at a concentration of 100 ug/mL(average of duplicates which agreed within +/- 10%)"}, "[3]": {"tested_on": "HeLa", "assay": "Antiviral activity measured in cell culture assay, inhibiting plaque formation by 50% at subumolar concentrations.", "format": "functional, cell-based", "conditions": "Homo sapiens", "summary_of_the_method": "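HeLa monolayers (confluent) were infected with HRV-14 at 100 PFU/plate. After 30 min adsorption they were overlaid with maintenance medium containing 0.5% agarose plus compound at various concentrations, then held 48 h at 35 °C. Cells were formalin-fixed and crystal violet-stained. Duplicate plaque counts were converted to percent of control and the IC50 interpolated. Runs were repeated 2–3 times, the highest interpolated IC50 reported, and enviroxime was included as control.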"}, "[4]": {"target": "T1, Human rhinovirus A protease (Human rhinovirus sp.)", "assay": "Percent inhibition of HRV-14 3C protease was measured at a concentration of 5 ug/mL (average of duplicates which agreed within +/- 10%)"}}, "note": "Non-standard residues stand in square brackets, D forms with d. Residues, ends and D or L forms follow the SMILES beside them. ξ: configuration not given here. *: point of attachment. X1 = COC(=O)/C=C/[C@H](CCC(N)=O)N*; ξE = NC(CCC(=O)O)C(=O)O; Boc = CC(C)(C)OC(=O)*; OtBu = CC(C)(C)O*", "data": [{"smiles": "COC(=O)/C=C/[C@H](CCC(N)=O)NC(=O)[C@H](Cc1ccccc1)NC(=O)[C@H](CC(C)C)NC(=O)[C@H](NC(=O)[C@@H](N)CCC(=O)O)C(C)C", "values": [{"measurement": "inhibition", "setting": "[1]", "value": 100, "unit": "%"}]}, {"smiles": "COC(=O)/C=C/C(CCC(N)=O)NC(=O)OC(C)(C)C", "note": "(stereo not given)", "values": [{"measurement": "inhibition", "setting": "[2]", "value": 18, "unit": "%"}]}, {"smiles": "CC(C)C[C@H](NC(=O)[C@@H](NC(=O)OC(C)(C)C)C(C)C)C(=O)N[C@@H](Cc1ccccc1)C(=O)N[C@H](/C=C/C(=O)O)CCC(N)=O", "values": [{"measurement": "IC50", "setting": "[3]", "value": "> 10", "unit": "µg/mL"}, {"measurement": "inhibition", "setting": "[1]", "value": 43, "unit": "%"}]}, {"smiles": "CCOC(=O)/C=C/C(CCC(N)=O)NC(=O)C(Cc1ccccc1)NC(=O)OC(C)(C)C", "note": "(stereo not given)", "values": [{"measurement": "IC50", "setting": "[3]", "value": "> 10", "unit": "µg/mL"}, {"measurement": "inhibition", "setting": "[2]", "value": 39, "unit": "%"}]}, {"smiles": "COC(=O)/C=C/[C@H](CCC(N)=O)NC(=O)[C@H](Cc1ccccc1)NC(=O)[C@H](CC(C)C)NC(=O)[C@@H](NC(=O)OC(C)(C)C)C(C)C", "values": [{"measurement": "IC50", "setting": "[3]", "value": 0.74, "unit": "µg/mL"}, {"measurement": "inhibition", "setting": "[1]", "value": 100, "unit": "%"}]}, {"smiles": "COC(=O)/C=C/C(CCC(N)=O)NC(=O)C(Cc1ccccc1)NC(=O)OCc1ccccc1", "note": "(stereo not given)", "values": [{"measurement": "IC50", "setting": "[3]", "value": 3.2, "unit": "µg/mL"}, {"measurement": "inhibition", "setting": "[4]", "value": 51, "unit": "%"}]}, {"smiles": "CCOC(=O)/C=C/[C@H](CCC(N)=O)NC(=O)[C@H](Cc1ccccc1)NC(=O)[C@H](CC(C)C)NC(=O)[C@@H](NC(=O)OC(C)(C)C)C(C)C", "values": [{"measurement": "IC50", "setting": "[3]", "value": 0.41, "unit": "µg/mL"}, {"measurement": "inhibition", "setting": "[1]", "value": 100, "unit": "%"}]}, {"smiles": "NC(=O)CCC(/C=C/S(=O)(=O)c1ccccc1)NC(=O)C(Cc1ccccc1)NC(=O)OCc1ccccc1", "note": "(stereo not given)", "values": [{"measurement": "IC50", "setting": "[3]", "value": "> 10", "unit": "µg/mL"}, {"measurement": "inhibition", "setting": "[2]", "value": 42, "unit": "%"}]}, {"smiles": "COC(=O)/C=C/C(CCC(N)=O)NC(=O)C(Cc1ccccc1)NC(=O)OC(C)(C)C", "note": "(stereo not given)", "values": [{"measurement": "IC50", "setting": "[3]", "value": "> 10", "unit": "µg/mL"}, {"measurement": "inhibition", "setting": "[2]", "value": 42, "unit": "%"}]}, {"smiles": "COC(=O)/C=C/[C@H](CCC(N)=O)NC(=O)[C@H](Cc1ccccc1)NC(=O)[C@H](CC(C)C)NC(=O)[C@@H](NC(=O)C(CCC(=O)OC(C)(C)C)NC(=O)OC(C)(C)C)C(C)C", "note": "(stereo not given in full) (Boc-[ξE](OtBu)VLF-X1)", "values": [{"measurement": "IC50", "setting": "[3]", "value": 4.5, "unit": "µg/mL"}, {"measurement": "inhibition", "setting": "[1]", "value": 100, "unit": "%"}]}, {"smiles": "COC(=O)/C=C/[C@H](CCC(N)=O)NC(=O)[C@H](Cc1ccccc1)NC(=O)[C@H](CC(C)C)NC(=O)[C@@H](NC(=O)OCc1ccccc1)C(C)C", "values": [{"measurement": "IC50", "setting": "[3]", "value": 0.93, "unit": "µg/mL"}, {"measurement": "inhibition", "setting": "[1]", "value": 100, "unit": "%"}]}, {"smiles": "CCOC(=O)/C=C/C(CCC(N)=O)NC(=O)OC(C)(C)C", "note": "(stereo not given)", "values": [{"measurement": "IC50", "setting": "[3]", "value": "> 10", "unit": "µg/mL"}, {"measurement": "inhibition", "setting": "[2]", "value": 27, "unit": "%"}]}, {"smiles": "COC(=O)/C=C/[C@H](CCC(N)=O)NC(=O)[C@H](Cc1ccccc1)NC(=O)[C@H](CC(C)C)NC(=O)[C@@H](NC(=O)[C@@H](N)CCC(=O)O)C(C)C", "values": [{"measurement": "IC50", "setting": "[3]", "value": "> 10", "unit": "µg/mL"}]}, {"smiles": "CCOC(=O)/C=C/C(CCC(N)=O)NC(=O)OCc1ccccc1", "note": "(stereo not given)", "values": [{"measurement": "IC50", "setting": "[3]", "value": "> 10", "unit": "µg/mL"}, {"measurement": "inhibition", "setting": "[2]", "value": 18, "unit": "%"}]}]}
